The results in this text go back to ChEMBL document CHEMBL2331494, “First synthesis and biological evaluation of indeno[2,1-e]pyrazolo[3,4-b]pyrazin-5-one and related derivatives” (2013).

Converted amounts (≈) assume the structure as drawn.

Common to all, as to type: functional
Test [1] relates to Aspergillus flavus. Briefly: Antifungal activity against Aspergillus flavus AUMC 3214 assessed as growth inhibition at 28 degC after 7 days. The conditions noted are these: for MIC: Aspergillus flavus, AUMC 3214, 168 h.
The subject of another test is Serratia marcescens. Briefly: Antibacterial activity against Serratia marcescens AUMC B-55 assessed as diameter of growth inhibition zone at 20 mg/ml at 28 degC after 48 hrs. The conditions noted are these: AUMC B-55, 48 h, read-out: DIZ. An outline of the steps:
(§1)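 Inocula: each bacterial strain grown 48 h in nutrient broth (30 ml per flask). For the assay, 1 ml microbial suspension and 15 ml nutrient agar were poured into each 10 cm Petri plate, compound solutions were applied, and the diameter of the inhibition zone was read.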

The subject of test [2] is Trichophyton rubrum. The experiment in a line: Antifungal activity against Trichophyton rubrum AUMC 1804 assessed as diameter of growth inhibition zone at 20 mg/ml at 28 degC after 7 days. The conditions noted are these: AUMC 1804, 168 h, read-out: DIZ. An outline of the steps: (§2)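 Inocula: each fungus grown 7 days in Sabouraud's dextrose broth (30 ml per flask). Plates were 10 cm Petri dishes with 1 ml microbial suspension and 15 ml Sabouraud's dextrose agar each. Compound solutions were applied and the diameter of the growth inhibition zone was recorded.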

The test system of a further test is Micrococcus luteus. The experiment in a line: Antibacterial activity against Micrococcus luteus AUMC B-112 assessed as diameter of growth inhibition zone at 20 mg/ml at 28 degC after 48 hrs. The conditions noted are these: AUMC B-112, 48 h, read-out: DIZ. An outline of the steps:
as §1

A further test has as its system Geotrichum candidum. The experiment in a line: Antifungal activity against Geotrichum candidum AUMC 226 assessed as diameter of growth inhibition zone at 20 mg/ml at 28 degC after 7 days. The conditions noted are these: AUMC 226, 168 h, read-out: DIZ. Put shortly:
as §2

The subject of a further test is Bacillus cereus. The experiment in a line: Antibacterial activity against Bacillus cereus AUMC B-52 assessed as diameter of growth inhibition zone at 20 mg/ml at 28 degC after 48 hrs. Particulars: AUMC B-52, 48 h, read-out: DIZ. An outline of the steps: as §1
A further test deals with Escherichia coli. Briefly: Antibacterial activity against Escherichia coli AUMC B-53 assessed as diameter of growth inhibition zone at 20 mg/ml at 28 degC after 48 hrs. The conditions noted are these: AUMC B-53, 48 h, read-out: DIZ. An outline of the steps: as §1
The test system of a further test is Fusarium oxysporum. Briefly: Antifungal activity against Fusarium oxysporum AUMC 5119 assessed as diameter of growth inhibition zone at 20 mg/ml at 28 degC after 7 days. Particulars: AUMC 5119, 168 h, read-out: DIZ. An outline of the steps:
as §2

The test system of test [3] is Trichophyton rubrum. The experiment in a line: Antifungal activity against Trichophyton rubrum AUMC 1804 assessed as growth inhibition at 28 degC after 7 days. Particulars: for MIC: Trichophyton rubrum, AUMC 1804, 168 h.
A further test concerns Pseudomonas aeruginosa. The experiment in a line: Antibacterial activity against Pseudomonas aeruginosa AUMC B-73 g assessed as diameter of growth inhibition zone at 20 mg/ml at 28 degC after 48 hrs. Particulars: read-out: DIZ. Put shortly:
as §1

Test [4] concerns Scopulariopsis brevicaulis. The experiment in a line: Antifungal activity against Scopulariopsis brevicaulis AUMC 729 assessed as diameter of growth inhibition zone at 20 mg/ml at 28 degC after 7 days. Particulars: AUMC 729, 168 h, read-out: DIZ. An outline of the steps: as §2
A further test relates to Candida albicans. The experiment in a line: Antifungal activity against Candida albicans AUMC 418 assessed as diameter of growth inhibition zone at 20 mg/ml at 28 degC after 7 days. Particulars: AUMC 418, 168 h, read-out: DIZ. An outline of the steps:
as §2

Test [5] concerns Aspergillus flavus. Briefly: Antifungal activity against Aspergillus flavus AUMC 1276 assessed as diameter of growth inhibition zone at 20 mg/ml at 28 degC after 7 days. Particulars: AUMC 1276, 168 h, read-out: DIZ. Put shortly: as §2
A further test has as its system Staphylococcus aureus. The experiment in a line: Antibacterial activity against Staphylococcus aureus AUMC B-54 assessed as diameter of growth inhibition zone at 20 mg/ml at 28 degC after 48 hrs. Particulars: AUMC B-54, 48 h, read-out: DIZ. Put shortly:
as §1

By MIC is commonly meant the smallest concentration in the dilution series that meets the test's criterion for growth inhibition. As for `CCOC(=O)C1S/C(=N\N=C2/c3ccccc3-c3nc4c(nc32)c(C)nn4-c2ccccc2)NC1=O` (configuration not stated), the “diameter of the inhibition zone (DIZ)” value with Aspergillus flavus [1] was found to be 10 mm; in the test on Trichophyton rubrum [3] it was 16 mm. Also, the results for the MIC in the test with Aspergillus flavus [1] and in the test on Trichophyton rubrum [3] were 2500 µg/mL (≈ 5020 µM) and 300 µg/mL (≈ 603 µM), respectively. In addition, the zone of inhibition at 20000 µg/mL is 0 mm in the test with Serratia marcescens; 30 mm in the test on Trichophyton rubrum [2]; 0 mm in the test on Micrococcus luteus; 10 mm with Geotrichum candidum; 0 mm with Bacillus cereus; 8 mm in the test on Escherichia coli. Besides, the zone of inhibition at 20000 µg/mL in the test on Fusarium oxysporum came out at 0 mm; in the test with Pseudomonas aeruginosa it was 8 mm; in test [4], 0 mm; in the test on Candida albicans it was 0 mm; with Aspergillus flavus [5] it was 13 mm; in the test with Staphylococcus aureus, 8 mm.

For `Cc1nn(-c2ccccc2)c2nc3c(nc12)/C(=N\NC(N)=S)c1ccccc1-3`, the “diameter of the inhibition zone (DIZ)” value in the test with Aspergillus flavus [1] and with Trichophyton rubrum [3] was 14 mm each time. In addition, the MIC with Aspergillus flavus [1] amounted to 2500 µg/mL (≈ 6490 µM); in the test on Trichophyton rubrum [3], 300 µg/mL (≈ 778 µM). The zone of inhibition at 20000 µg/mL is 0 mm with Serratia marcescens; 30 mm with Trichophyton rubrum [2]; 0 mm with Micrococcus luteus; 17 mm in the test with Geotrichum candidum; 0 mm with Bacillus cereus; 0 mm with Escherichia coli. The zone of inhibition at 20000 µg/mL came to 0 mm in the test on Fusarium oxysporum; 0 mm in the test with Pseudomonas aeruginosa; 0 mm in test [4]; 0 mm with Candida albicans; 16 mm with Aspergillus flavus [5]; 8 mm in the test on Staphylococcus aureus.
